Legend:
purified PSMA = purified PSMA (Homo sapiens, UniProt Q04609); assay: HPLC-based PSMA inhibition IC50 assay; type: biochemical; conditions: read-out: IC50, PSMA inhibition; PABGgG 1 μM, 15 min, 37°C, Tris pH 7.4
Outline: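 Purified PSMA diluted in 50 mM Tris pH 7.4 with 1% Triton X-100 to give 15–20% uninhibited conversion. […] Shaken 15 min at 37°C, then quenched with 2% TFA in methanol and buffered with 0.1 M K2HPO4. After centrifugation, supernatant product measured by HPLC; IC50 calculated.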

[1] = tested on: PC-3 PSMA− tumor xenografts; assay: Ex vivo biodistribution in mice bearing PC-3; design: species or system male NCr nude mice
Outline: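 Male NCr nude mice with subcutaneous right-shoulder PC-3 xenografts (cells in serum-free medium; tumours 5–10 mm, 1–2 wk). 18F tracer, 3,700–7,400 kBq, by tail vein under isoflurane. Euthanised after 2 h imaging. Cardiac blood, major organs (including kidney) and tumour weighed and γ-counted. %ID/g from known-activity standards. n = 3; one-tailed t test, unequal variance.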

[2] = tested on: LNCaP PSMA+ tumor xenografts; assay: microPET/CT imaging of LNCaP; type: in vivo, male NCr nude mice; conditions: 1 mg nonradioactive (2) 1 h before tracer, 120 min after injection
Outline: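 LNCaP-xenograft male nude mice (tumours 5–10 mm) under isoflurane were pretreated with 1 mg unlabelled analogue in 200 μL Tris buffer. One hour later they received tail-vein 18F tracer (3,700–7,400 kBq). MicroPET/CT, 10-min acquisitions at 0, 1 and 2 h, list mode, 2D OSEM reconstruction.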

[3] = tested on: PC-3 PSMA− tumor xenografts; assay: microPET/CT imaging of PC-3; type: in vivo, male NCr nude mice; conditions: PC-3 PSMA− xenograft, 2 h post-injection
Outline: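 PC-3-xenograft male NCr nude mice (tumours 5–10 mm, 1–2 wk after subcutaneous inoculation) anaesthetised with isoflurane. Tail-vein 18F tracer, 3,700–7,400 kBq (100–200 μCi). MicroPET/CT, 10-min scans at 0, 1 and 2 h. List-mode data, 2D OSEM reconstruction.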

Chain of purified PSMA (Q04609 whole entry): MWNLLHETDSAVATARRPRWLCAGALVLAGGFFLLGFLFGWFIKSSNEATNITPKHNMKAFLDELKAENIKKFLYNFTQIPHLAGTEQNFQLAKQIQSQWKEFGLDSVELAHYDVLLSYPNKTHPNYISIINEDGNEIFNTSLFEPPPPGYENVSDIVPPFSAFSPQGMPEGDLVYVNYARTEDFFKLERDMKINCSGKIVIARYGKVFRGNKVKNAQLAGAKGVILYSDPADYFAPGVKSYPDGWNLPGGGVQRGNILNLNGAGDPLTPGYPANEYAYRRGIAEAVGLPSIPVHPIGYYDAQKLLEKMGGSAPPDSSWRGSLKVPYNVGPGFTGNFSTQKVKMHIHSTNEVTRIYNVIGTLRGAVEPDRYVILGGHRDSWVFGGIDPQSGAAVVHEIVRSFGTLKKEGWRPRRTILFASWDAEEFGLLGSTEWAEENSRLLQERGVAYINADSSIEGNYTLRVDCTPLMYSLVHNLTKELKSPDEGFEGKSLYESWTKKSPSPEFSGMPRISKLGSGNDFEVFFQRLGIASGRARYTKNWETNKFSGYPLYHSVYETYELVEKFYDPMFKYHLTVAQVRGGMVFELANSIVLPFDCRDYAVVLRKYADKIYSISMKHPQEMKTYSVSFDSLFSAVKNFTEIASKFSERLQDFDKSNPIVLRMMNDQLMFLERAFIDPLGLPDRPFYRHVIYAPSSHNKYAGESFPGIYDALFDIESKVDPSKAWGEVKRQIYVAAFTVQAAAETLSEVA

Structure (SMILES)	IC50 (purified PSMA)	tumor uptake in PSMA− control ([1]; PC-3 tumor, 2 h post-injection)	kidney uptake ([1]; PSMA− (PC-3) model, 2 h)	PET tumor uptake after blocking [2]	PET tumor signal [3]
O=C(O)CC[C@H](NP(=O)(O)OC[C@H](NC(=O)CC[C@H](NC(=O)c1ccc(F)cc1)C(=O)O)C(=O)O)C(=O)O [compound 2, S-2-((2-(S-4-(4-Fluorobenzamido)-4-Carboxybutanamido)-S-2-Carboxyethoxy) Hydroxyphosphorylamino)-Pentanedioic Acid]	0.68 nM	–	–	–	–
O=C(O)CC[C@H](NP(=O)(O)OC[C@H](NC(=O)CC[C@H](NC(=O)c1ccc([18F])cc1)C(=O)O)C(=O)O)C(=O)O [compound 3, ^18F-S-2-((2-(S-4-(4-Fluorobenzamido)-4-Carboxybutanamido)-S-2-Carboxyethoxy) Hydroxyphosphoryl-Amino)-Pentanedioic Acid]	–	0.32 ± 0.14 %ID/g	2.83 ± 0.9 %ID/g	substantial decrease in tumor uptake	no detectable tumor signal

Reference: PMC3575752 (Journal of nuclear medicine : official publication, Society …, 2009)
